Measured values published in ChEMBL document CHEMBL4229368, “N,N'-disubstituted cinnamamide derivatives potentiate ciprofloxacin activity against overexpressing NorA efflux pump Staphylococcus aureus 1199B strains” (Eur J Med Chem, 2018).

Assays:
Staphylococcus aureus [1] = assay: Growth inhibition of Staphylococcus aureus SA1199B over-expressing NorA at 3.9 ug/ml after 18 to 24 hrs by broth microdilution method; type: organism-based
Staphylococcus aureus [2] = assay: Potentiation of ciprofloxacin-induced antibacterial activity against wild type Staphylococcus aureus SA1199 assessed as fold reduction in ciprofloxacin MIC at 8.5 uM after 18 to 24 hrs by broth microdilution method; type: functional
In short: (§1)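 Ciprofloxacin MIC by CLSI/CASFM broth microdilution in Mueller-Hinton II, two-fold serial dilutions, inoculum 5.10⁵ CFU/mL, 37 °C for 18-24 h. MIC is the lowest concentration with no visible growth. Test agent co-administered at a fixed final concentration without antibacterial activity (10 or 30 µg/mL, or 1/4 MIC where intrinsically active). Result is fold reduction of ciprofloxacin MIC. At least three independent experiments.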

[3] = target: T1, Quinolone resistance protein NorA (Staphylococcus aureus) (UniProt P0A0J7); assay: Inhibition of NorA in Staphylococcus aureus SA1199B assessed as potentiation of ciprofloxacin-induced antibacterial activity by measuring fold reduction in ciprofloxacin MIC at 8.5 uM after 18 to 24 hrs by broth microdilution method; in short: as §1
T1 sequence (whole entry): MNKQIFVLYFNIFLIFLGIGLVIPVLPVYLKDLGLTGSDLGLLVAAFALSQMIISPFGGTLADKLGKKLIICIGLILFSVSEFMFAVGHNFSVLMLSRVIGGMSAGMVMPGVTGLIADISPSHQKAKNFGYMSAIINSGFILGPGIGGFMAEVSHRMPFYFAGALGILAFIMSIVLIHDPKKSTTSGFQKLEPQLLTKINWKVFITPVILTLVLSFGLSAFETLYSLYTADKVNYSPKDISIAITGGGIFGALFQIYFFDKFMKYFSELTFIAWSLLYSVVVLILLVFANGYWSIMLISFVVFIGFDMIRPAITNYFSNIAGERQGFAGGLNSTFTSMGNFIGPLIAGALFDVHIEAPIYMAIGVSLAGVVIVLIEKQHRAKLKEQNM

Staphylococcus aureus [4] = assay: Growth inhibition of wild type Staphylococcus aureus SA1199 assessed as non-toxic concentration after 18 to 24 hrs by broth microdilution method; type: organism-based; conditions: pooled result: one value given for 2 cell lines, strains, targets or settings, read-out: Activity
Staphylococcus aureus [5] = assay: Growth inhibition of wild type Staphylococcus aureus SA1199 at 3.9 ug/ml after 18 to 24 hrs by broth microdilution method; type: organism-based
[6] = Cytotoxicity against human MRC5 cells assessed as reduction in cell viability after 72 hrs by MTT assay; type: cell-based
In short: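 MRC5 human lung fibroblasts plated in triplicate at 6000 cells/well in MEM with 10% FBS and incubated overnight at 37 °C, 5% CO2. Compound or DMSO vehicle applied for 72 h, then MTT 1 mg/mL added for 3 h at 37 °C. Formazan dissolved in 0.01 M HCl in isopropanol for 15 min. A570 read minus A690; GI50 as mean SD of ≥3 independent experiments.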

Staphylococcus aureus [7] = assay: Growth inhibition of wild type Staphylococcus aureus SA1199 after 18 to 24 hrs by broth microdilution method; type: organism-based
Staphylococcus aureus [8] = assay: Bactericidal activity against wild type Staphylococcus aureus SA1199 at 10 ug/ml after 18 to 24 hrs by broth microdilution method; type: ADME, organism-based
[9] = target: T1, Quinolone resistance protein NorA (Staphylococcus aureus); assay: Inhibition of NorA in Staphylococcus aureus SA1199B assessed as potentiation of ciprofloxacin-induced antibacterial activity by measuring fold reduction in ciprofloxacin MIC at 21 uM after 18 to 24 hrs by broth microdilution method; in short: as §1
Staphylococcus aureus [10] = assay: Potentiation of ciprofloxacin-induced antibacterial activity against wild type Staphylococcus aureus SA1199 assessed as fold reduction in ciprofloxacin MIC at 21 uM after 18 to 24 hrs by broth microdilution method; type: functional; in short: as §1
Staphylococcus aureus [11] = assay: Bactericidal activity against wild type Staphylococcus aureus SA1199 at 30 ug/ml after 18 to 24 hrs by broth microdilution method; type: ADME, organism-based; conditions: in vitro
[12] = target: T1, Quinolone resistance protein NorA (Staphylococcus aureus); assay: Inhibition of NorA in Staphylococcus aureus SA1199B assessed as potentiation of ciprofloxacin-induced antibacterial activity by measuring fold reduction in ciprofloxacin MIC at 90.9 uM after 18 to 24 hrs by broth microdilution method; in short: as §1
Staphylococcus aureus [13] = assay: Potentiation of ciprofloxacin-induced antibacterial activity against wild type Staphylococcus aureus SA1199 assessed as fold reduction in ciprofloxacin MIC at 90.9 uM after 18 to 24 hrs by broth microdilution method; type: functional; in short: as §1
Staphylococcus aureus [14] = assay: Growth inhibition of Staphylococcus aureus SA1199B over-expressing NorA at 15.6 ug/ml after 18 to 24 hrs by broth microdilution method; type: organism-based
Staphylococcus aureus [15] = assay: Potentiation of ciprofloxacin-induced antibacterial activity against wild type Staphylococcus aureus SA1199 assessed as fold reduction in ciprofloxacin MIC at 37.1 uM after 18 to 24 hrs by broth microdilution method; type: functional; in short: as §1
[16] = target: T1, Quinolone resistance protein NorA (Staphylococcus aureus); assay: Inhibition of NorA in Staphylococcus aureus SA1199B assessed as potentiation of ciprofloxacin-induced antibacterial activity by measuring fold reduction in ciprofloxacin MIC at 37.1 uM after 18 to 24 hrs by broth microdilution method; in short: as §1
Staphylococcus aureus [17] = assay: Potentiation of ciprofloxacin-induced antibacterial activity against wild type Staphylococcus aureus SA1199 assessed as fold reduction in ciprofloxacin MIC at 32.9 uM after 18 to 24 hrs by broth microdilution method; type: functional
Staphylococcus aureus [18] = assay: Potentiation of ciprofloxacin-induced antibacterial activity against wild type Staphylococcus aureus SA1199 assessed as fold reduction in ciprofloxacin MIC at 80.6 uM after 18 to 24 hrs by broth microdilution method; type: functional; in short: as §1
[19] = target: T1, Quinolone resistance protein NorA (Staphylococcus aureus); assay: Inhibition of NorA in Staphylococcus aureus SA1199B assessed as potentiation of ciprofloxacin-induced antibacterial activity by measuring fold reduction in ciprofloxacin MIC at 80.6 uM after 18 to 24 hrs by broth microdilution method; in short: as §1
Staphylococcus aureus [20] = assay: Potentiation of ciprofloxacin-induced antibacterial activity against wild type Staphylococcus aureus SA1199 assessed as fold reduction in ciprofloxacin MIC at 73 uM after 18 to 24 hrs by broth microdilution method; type: functional; in short: as §1
[21] = target: T1, Quinolone resistance protein NorA (Staphylococcus aureus); assay: Inhibition of NorA in Staphylococcus aureus SA1199B assessed as potentiation of ciprofloxacin-induced antibacterial activity by measuring fold reduction in ciprofloxacin MIC at 73 uM after 18 to 24 hrs by broth microdilution method; in short: as §1
[22] = target: T1, Quinolone resistance protein NorA (Staphylococcus aureus); assay: Inhibition of NorA in Staphylococcus aureus SA1199B assessed as potentiation of ciprofloxacin-induced antibacterial activity by measuring fold reduction in ciprofloxacin MIC at 19.1 uM after 18 to 24 hrs by broth microdilution method; in short: as §1
Staphylococcus aureus [23] = assay: Potentiation of ciprofloxacin-induced antibacterial activity against wild type Staphylococcus aureus SA1199 assessed as fold reduction in ciprofloxacin MIC at 19.1 uM after 18 to 24 hrs by broth microdilution method; type: functional; in short: as §1
[24] = target: T1, Quinolone resistance protein NorA (Staphylococcus aureus); assay: Potency index, ratio of compound effect to reserpine effect for inhibition of NorA in Staphylococcus aureus SA1199B assessed as potentiation of ciprofloxacin-induced antibacterial activity by measuring fold reduction in ciprofloxacin MIC
Staphylococcus aureus [25] = assay: Potentiation of ciprofloxacin-induced antibacterial activity against wild type Staphylococcus aureus SA1199 assessed as fold reduction in ciprofloxacin MIC at 20.6 uM after 18 to 24 hrs by broth microdilution method; type: functional; in short: as §1
[26] = target: T1, Quinolone resistance protein NorA (Staphylococcus aureus); assay: Inhibition of NorA in Staphylococcus aureus SA1199B assessed as potentiation of ciprofloxacin-induced antibacterial activity by measuring fold reduction in ciprofloxacin MIC at 20.6 uM after 18 to 24 hrs by broth microdilution method; in short: as §1
[27] = target: T1, Quinolone resistance protein NorA (Staphylococcus aureus); assay: Inhibition of NorA in Staphylococcus aureus SA1199B assessed as potentiation of ciprofloxacin-induced antibacterial activity by measuring fold reduction in ciprofloxacin MIC at 22.9 uM after 18 to 24 hrs by broth microdilution method; in short: as §1
Staphylococcus aureus [28] = assay: Potentiation of ciprofloxacin-induced antibacterial activity against wild type Staphylococcus aureus SA1199 assessed as fold reduction in ciprofloxacin MIC at 22.9 uM after 18 to 24 hrs by broth microdilution method; type: functional; in short: as §1
Staphylococcus aureus [29] = assay: Potentiation of ciprofloxacin-induced antibacterial activity against wild type Staphylococcus aureus SA1199 assessed as fold reduction in ciprofloxacin MIC at 81.3 uM after 18 to 24 hrs by broth microdilution method; type: functional; in short: as §1
[30] = target: T1, Quinolone resistance protein NorA (Staphylococcus aureus); assay: Inhibition of NorA in Staphylococcus aureus SA1199B assessed as potentiation of ciprofloxacin-induced antibacterial activity by measuring fold reduction in ciprofloxacin MIC at 81.3 uM after 18 to 24 hrs by broth microdilution method; in short: as §1
[31] = target: T1, Quinolone resistance protein NorA (Staphylococcus aureus); assay: Inhibition of NorA in Staphylococcus aureus SA1199B assessed as potentiation of ciprofloxacin-induced antibacterial activity by measuring fold reduction in ciprofloxacin MIC at 25.3 uM after 18 to 24 hrs by broth microdilution method; in short: as §1
Staphylococcus aureus [32] = assay: Potentiation of ciprofloxacin-induced antibacterial activity against wild type Staphylococcus aureus SA1199 assessed as fold reduction in ciprofloxacin MIC at 25.3 uM after 18 to 24 hrs by broth microdilution method; type: functional; in short: as §1
[33] = target: T1, Quinolone resistance protein NorA (Staphylococcus aureus); assay: Inhibition of NorA in Staphylococcus aureus SA1199B assessed as potentiation of ciprofloxacin-induced antibacterial activity by measuring fold reduction in ciprofloxacin MIC at 23 uM after 18 to 24 hrs by broth microdilution method; in short: as §1
Staphylococcus aureus [34] = assay: Potentiation of ciprofloxacin-induced antibacterial activity against wild type Staphylococcus aureus SA1199 assessed as fold reduction in ciprofloxacin MIC at 23 uM after 18 to 24 hrs by broth microdilution method; type: functional; in short: as §1

Compound | MNTC (Staphylococcus aureus [4]) | GI50 at 72 h [6] | Activity (Staphylococcus aureus [8]) | Activity (Staphylococcus aureus [11]) | also measured
Cl.N[C@@H](Cc1ccccc1)CN(CCc1c[nH]c2ccccc12)C(=O)/C=C/c1ccccc1 | 8.5 µM | 6.33 µM | – | – | growth inhibition (GI) (Staphylococcus aureus [1]): Toxic; fold change (FC) (Staphylococcus aureus [2]): 2; fold change (FC) [3]: 2; growth inhibition (GI) (Staphylococcus aureus [5]): Toxic; MIC (Staphylococcus aureus [7]): 15.7 µg/mL
CC(C)[C@@H](CN(CCc1c[nH]c2ccccc12)C(=O)/C=C/c1ccccc1)NC(=O)OC(C)(C)C | 21 µM | 43.7 µM | Non-Toxic | – | fold change (FC) [9]: 4; fold change (FC) (Staphylococcus aureus [10]): 1 - 2
Cl.NCCN(CCc1ccccc1)C(=O)/C=C/c1ccccc1 | 90.9 µM | 73.3 µM | – | Non-Toxic | fold change (FC) [12]: 1; fold change (FC) (Staphylococcus aureus [13]): 1 - 2
Cl.N[C@@H](Cc1ccccc1)CN(CCc1ccccc1)C(=O)/C=C/c1ccccc1 | 37.1 µM | 6.5 µM | – | – | growth inhibition (GI) (Staphylococcus aureus [14]): Toxic; fold change (FC) (Staphylococcus aureus [15]): 2 - 4; fold change (FC) [16]: 2; MIC (Staphylococcus aureus [7]): 62.5 µg/mL
COC(=O)[C@H]1[C@H]2C[C@@H]3c4[nH]c5cc(OC)ccc5c4CCN3C[C@H]2C[C@@H](OC(=O)c2cc(OC)c(OC)c(OC)c2)[C@@H]1OC [RESERPINE] | 32.9 µM | 14.7 µM | – | – | fold change (FC) (Staphylococcus aureus [17]): 2
CC(C)[C@H](N)CN(CCc1ccccc1)C(=O)/C=C/c1ccccc1.Cl | 80.6 µM | 52.4 µM | – | Non-Toxic | fold change (FC) (Staphylococcus aureus [18]): 1 - 2; fold change (FC) [19]: 2
CC(C)[C@H](N)CN(CCc1c[nH]c2ccccc12)C(=O)/C=C/c1ccccc1.Cl | 73 µM | 25.3 µM | – | Non-Toxic | fold change (FC) (Staphylococcus aureus [20]): 2 - 4; fold change (FC) [21]: 4
CC(C)(C)OC(=O)N[C@@H](Cc1ccccc1)CN(CCc1c[nH]c2ccccc12)C(=O)/C=C/c1ccccc1 | 19.1 µM | 70 µM | Non-Toxic | – | fold change (FC) [22]: 4 to 8; fold change (FC) (Staphylococcus aureus [23]): 1 - 2; Ratio [24]: 2
CC(C)(C)OC(=O)N[C@@H](Cc1ccccc1)CN(CCc1ccccc1)C(=O)/C=C/c1ccccc1 | 20.6 µM | 17.3 µM | Non-Toxic | – | fold change (FC) (Staphylococcus aureus [25]): 1; fold change (FC) [26]: 1 to 2
CC(C)[C@@H](CN(CCc1ccccc1)C(=O)/C=C/c1ccccc1)NC(=O)OC(C)(C)C | 22.9 µM | 40.7 µM | Non-Toxic | – | fold change (FC) [27]: 2; fold change (FC) (Staphylococcus aureus [28]): 1 - 2
Cl.NCCN(CCc1c[nH]c2ccccc12)C(=O)/C=C/c1ccccc1 | 81.3 µM | 20.7 µM | – | Non-Toxic | fold change (FC) (Staphylococcus aureus [29]): 2; fold change (FC) [30]: 2
CC(C)(C)OC(=O)NCCN(CCc1ccccc1)C(=O)/C=C/c1ccccc1 | 25.3 µM | 54.7 µM | Non-Toxic | – | fold change (FC) [31]: 2; fold change (FC) (Staphylococcus aureus [32]): 1
CC(C)(C)OC(=O)NCCN(CCc1c[nH]c2ccccc12)C(=O)/C=C/c1ccccc1 | 23 µM | 35.3 µM | Non-Toxic | – | fold change (FC) [33]: 4; fold change (FC) (Staphylococcus aureus [34]): 2
